Calpain2 inh: inhibitors of pig calpain II, primary screen, biochemical, fluorogenic peptide substrate, 1536-well; purified calpain II, 30 min; inhibition, % at 16 µM; 220,000 tested, 0.37% active;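 active = inhibition above about 50%, limit read from the data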
RBBP9 inh: human RBBP9 inhibitors, primary screen, biochemical, fluorescence polarization, FP-Rh probe, HTS; Serine hydrolase RBBP9 (Homo sapiens), O75884; recombinant RBBP9; inhibition, % at 7.94 µM; 220,000 tested, 0.2% active; AID 1515, 2009;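 active = inhibition above the campaign mean of all tested compounds plus 3 SD, cut at about 14% in these data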;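 also: plate controls were DMSO wells with RBBP9 for no effect and wells lacking RBBP9 protein for full effect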
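Measured by: FP readout at 525/598 nm; material: recombinant human RBBP9; also added: Serine-hydrolase probe FP-Rh, 375 nM pre-mixing; medium: Tris buffer pH 8.0, NaCl, Pluronic; replication: one well per compound; doses: one concentration, 7.94 µM nominal, 0.794% DMSO; timing: preincubation 30 min plus labeling 45 min at 25 °C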
zVAD death inh: inhibitors of zVAD-triggered necroptosis, primary screen, L929 cells. 220,000 tested, 0.38% active. L929 zVAD necroptosis rescue, ATP luminescence, 24 h; with zVAD 60 µM. viability rescue, % at 10 µM;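 active = activation, scaled between plate controls, above about 75%, limit read from the data; inactive = activation under that limit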;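 also: 0% = zVAD with DMSO and 100% = DMSO alone without zVAD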
TNF death inh: inhibitors of TNF-alpha triggered necroptosis, primary screen, cell-based, Jurkat FADD-/-, single concentration; Jurkat FADD-/- TNF necroptosis rescue, ATP luminescence, 24 h; 0 = TNF only, 100 = no-TNF cells; activation (protection from cell death), % at 10 µM; 220,000 tested, 0.068% active;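 active = activation, meaning protection from cell death, of at least 50% relative to plate controls; inactive = activation below 50%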;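 also: necroptosis triggered by 40 ng/mL TNF-alpha added together with compound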
Pf gametocyte: late stage P. falciparum gametocyte viability inhibitors, primary screen, ATP luminescence, HTS; inhibition, % at 10.9 µM; P. falciparum stage V gametocytes, 24 h; 150,000 tested, 0.065% active;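 active = inhibition above the mean plus 3 SD of compounds within the control limits, set per campaign, cut at about 38% in these data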;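 also: 0% = DMSO wells and 100% = medium only without gametocytes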
Wee1 stabilizer: Wee1 degradation inhibitors, primary screen, cell-based, HeLa, Wee1K328M-luciferase, luminescence. Wee1-like protein kinase (Homo sapiens), P30291. HeLa Luc-Wee1K328M stability; 100% = proteasome inhibitor MG132 effect. reporter increase, % at 5 µM. 220,000 tested, 1.2% active. AID 1321, 2008;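 active = activation above the mean of all tested compounds plus 3 SD, set per screening run, cut at about 8.8% in these data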;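 also: cells exposed to compound for 20 h before luminescence read; 0% = DMSO alone and 100% = MG132 at 30 µM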
Target sequence (P30291 whole entry K328M): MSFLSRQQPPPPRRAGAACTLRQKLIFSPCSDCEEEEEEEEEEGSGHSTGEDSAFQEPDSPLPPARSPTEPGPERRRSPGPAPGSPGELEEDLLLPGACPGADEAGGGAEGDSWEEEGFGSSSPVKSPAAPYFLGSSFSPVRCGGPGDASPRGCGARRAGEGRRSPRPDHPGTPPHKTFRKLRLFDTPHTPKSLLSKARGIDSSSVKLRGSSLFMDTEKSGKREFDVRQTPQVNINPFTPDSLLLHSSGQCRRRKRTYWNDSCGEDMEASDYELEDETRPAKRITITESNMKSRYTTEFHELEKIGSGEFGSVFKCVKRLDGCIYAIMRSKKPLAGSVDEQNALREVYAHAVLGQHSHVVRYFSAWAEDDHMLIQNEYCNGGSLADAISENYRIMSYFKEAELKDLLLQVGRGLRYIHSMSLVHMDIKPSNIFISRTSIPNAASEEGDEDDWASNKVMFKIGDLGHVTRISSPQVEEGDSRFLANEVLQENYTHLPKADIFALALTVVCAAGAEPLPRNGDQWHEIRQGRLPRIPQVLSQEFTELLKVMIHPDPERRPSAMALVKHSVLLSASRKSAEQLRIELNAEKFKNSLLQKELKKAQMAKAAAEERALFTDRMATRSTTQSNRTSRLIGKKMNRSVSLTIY
zVAD necrop conf: inhibitors of zVAD-triggered necroptosis in L929, confirmation, L929 cells, duplicate runs | L929 zVAD-induced necroptosis rescue, ATP luminescence, 24 h | shares compounds with zVAD death inh | activation (protection from necroptosis), % at 10 µM | 760 tested, 16% active;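 active = mean protection from necroptosis of at least 50% over duplicate tests; inactive = mean protection below 50%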;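 also: 0% = cells with zVAD alone and 100% = vehicle cells without zVAD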
Active calls of the source: *; nt = no result given. A selection: hits, their analogues and other compounds. The true share with any hit is near 2.1%.

SMILES	Calpain2 inh	RBBP9 inh	zVAD death inh	TNF death inh	Pf gametocyte	Wee1 stabilizer	zVAD necrop conf
Nc1nnnn1/N=C/C=C/c1ccccc1	-29	-9	1	0	-34	0	nt
Clc1cccc(Cl)c1C1Nc2cccc3cccc(c23)N1	nt	nt	nt	nt	-5	nt	nt
COc1cccc(NC(=O)NC(C)C2CC3CCC2C3)c1 (stereo not drawn)	32	-4	75*	1	-9	0	30
CCOC(=O)c1c(NC(=O)c2ccc(C)cc2)sc2c1CC(C)(C)OC2	-56	-3	1	0	17	1	nt
CCN(CC)CCn1c2ccccc2c2cnc(N)c(C#N)c21	-291	-1	75*	-10	nt	0	70*
O=S(=O)(CC(CN1CCOCC1)N1CCOCC1)c1ccccc1 (stereo not drawn)	-14	-4	0	1	5	0	nt
CN(C)S(=O)(=O)c1ccc(NC(=O)c2cc3ccccc3o2)cc1	26	6	92*	-1	-8	5	4
COc1ccc(/C=N\NC(=O)COc2ccccc2)c(C(=O)O)c1OC	11	-12	1	0	nt	-3	nt
N#CC(C(=O)c1ccco1)c1ccccn1 (stereo not drawn)	-17	-8	81*	20	nt	2	56*
COc1cccc(CNC(=O)C23CN(Cc4ccccc4)CC2C(c2ccc([N+](=O)[O-])cc2)=NO3)c1 (stereo not drawn)	14	-12	0	0	nt	3	nt
CCn1c(=NC(=O)c2ccc(S(=O)(=O)N3CCOCC3)cc2)sc2cccc(OC)c21	-70	0	77*	-10	20	-1	8
O=C1CCCCC1C(Nc1ccc(Br)cc1)c1ccccc1 (stereo not drawn)	-4	2	0	-5	13	-1	nt
CSCc1ccc(C(=O)Nc2cccc(C)c2C)cc1	-10	-7	1	1	nt	4	nt
COc1ccc(/C=N/Nc2ccccn2)cc1OC	8	-3	88*	53*	3	1	89*
O=C(CSc1cccc2cccc(Cl)c12)NCc1cccs1	2	-9	0	1	nt	0	nt
O=C(NCC1CCCO1)C1CC1(c1ccccc1)c1ccccc1 (stereo not drawn)	28	-3	0	2	-4	2	nt
Cc1ccc(S(=O)(=O)CC(CN2CCCCC2)N2CCCCC2)cc1 (stereo not drawn)	17	-2	81*	10	-8	-4	22
CCOc1ccc(NC(=O)Nc2ccc3nsnc3c2)cc1	-7	-6	81*	-1	12	-4	1
Cc1nc2ccc(NC(=O)CCS(=O)(=O)c3ccccc3)cc2s1	20	-12	1	2	-3	-5	nt
CCN(CC)CCNC(=O)c1ccc2c(=O)n(CCc3ccccc3)c(=O)[nH]c2c1	-97	-8	89*	-1	15	-2	19
CN(C)C=Nc1ncc2c3ccccc3n(CCN(C)C)c2c1C#N	-95	-7	91*	1	nt	-3	39
N=C1S/C(=C\c2ccc(O)cc2)C(=O)N1c1ccc(F)cc1	-53	2	80*	2	nt	3	1
COc1ccc(C(=O)NCC(=O)N/N=C/c2cn[nH]c2-c2ccccc2)cc1	17	1	1	1	25	4	nt
COc1ccc(/C=N/Nc2nc3ccccc3o2)cc1O	-41	-1	86*	18	-21	2	49
Cc1ccc(/C=N\Nc2nc3ccc(Cl)cc3[nH]2)o1	14	5	86*	9	nt	3	78*
SMILES	Calpain2 inh	RBBP9 inh	zVAD death inh	TNF death inh	Pf gametocyte	Wee1 stabilizer	zVAD necrop conf
CCC(C)(C)n1nnnc1C(c1ccc2ncccc2c1)N1CCN(c2ccc(O)cc2)CC1 (stereo not drawn)	-26	4	0	-2	-26	0	nt
Cc1cn(-c2cc(C(=O)Nc3ccc(C)c(NC(=O)N4CCNC4=O)c3)cc(C(F)(F)F)c2)cn1	-66	nt	79*	1	-39	nt	51*
COc1ccc2cc(C(=O)NCc3ccccc3)c(=Nc3ccc(C(=O)O)cc3)oc2c1	14	-9	76*	2	nt	2	1
CC(/C=C/C=C/c1ccccc1)=N/NC(=O)CNc1ccccc1C	11	5	0	1	nt	-3	nt
CCc1cccc2c(C(=O)COC(=O)c3ccc(O)cc3)c[nH]c12	-19	-24	77*	7	-21	7	74*
O=C(c1ccccc1)N(Cc1ccccc1)c1ccccn1	17	-1	0	1	6	-1	nt
Cc1cc(C)n(CCC(=O)Nc2cccc(F)c2)n1	-20	-5	2	0	5	-1	nt
COCCSc1nnc(NC(=O)CSc2ccccc2)s1	-6	-10	0	1	nt	-2	nt
Cc1ccc(NC(=O)c2cccc(OCc3c(C)noc3C)c2)cc1	12	1	79*	-2	nt	0	10
Nc1ncc(Br)cc1S(=O)(=O)NCCC(=O)N1CCN(c2ncccn2)CC1	-15	-4	92*	18	22	1	3
c1ccc2c(c1)nc(N1CCOCC1)c1c3ccccc3[nH]c21	-17	-7	82*	1	nt	0	4
Nc1nc(COc2ccccc2)cs1	-36	-9	0	-1	nt	3	nt
NS(=O)(=O)c1ccc(CNC(=O)C(c2ccccc2)c2ccccc2)cc1	nt	nt	nt	nt	5	nt	nt
O=C(Oc1c(-c2ccccc2)oc2ccccc2c1=O)c1ccccc1	-19	-2	79*	-8	14	-2	2
COc1cc(/C=N/Nc2ccccn2)ccc1O	21	-6	87*	43	-3	1	75*
CS(=O)(=O)c1ccc2nc(NC(=O)Cc3ccccc3)sc2c1	35	-1	76*	8	nt	-2	22
Cc1ccc(NS(=O)(=O)c2ccc(OCC(=O)N3CCOCC3)cc2)cc1	-1	-4	-1	-1	nt	-1	nt
Oc1[nH]c2ccc(Br)cc2c1N=NC(=S)Nc1ccc(F)cc1	8	-3	1	-8	26	4	nt
O=C(NCc1ccccc1)N1CCN(CCO)CC1	nt	nt	nt	nt	-8	nt	nt
COc1cc(NC(=S)N2CCN(C(c3ccccc3)c3ccccc3)CC2)cc(OC)c1	-37	-10	0	-9	10	-3	nt
COc1cc(NC(=O)c2cnc(N)s2)cc(C(=O)Nc2cccc(C(F)(F)F)c2)c1	-23	nt	79*	6	26	nt	74*
COc1ccccc1C1CCN(Cc2c(C)[nH]c3ccccc23)CC1	2	-4	76*	-2	8	-1	28

Screening data from PubChem.
